Experimental data: ChEMBL document CHEMBL3864172, “New Peptidomimetic Boronates for Selective Inhibition of the Chymotrypsin-like Activity of the 26S Proteasome” (ACS Med Chem Lett, 2016)
pIC50, pKi: −log10 of the molar value. Activity calls are given as the source filed them. The calls are words filed in the database; no cut-off is given here.

Legend:
[1] = Inhibition of caspase like activity of rabbit 20S proteasome using Ac-nLPnLD-AMC as substrate preincubated for 15 mins followed by substrate addition measured after 2 hrs by fluorescence-based assay; set-up: species or system Oryctolagus cuniculus
[2] = species on record: Oryctolagus cuniculus; assay: Selectivity ratio of IC50 for caspase like activity of rabbit 20S proteasome to IC50 for chymotrypsin like activity of rabbit 20S proteasome
[3] = Inhibition of trypsin like activity of rabbit 20S proteasome using Bz-Val-Gly-Arg-AMC as substrate preincubated for 15 mins followed by substrate addition measured after 2 hrs by fluorescence-based assay; set-up: species or system Oryctolagus cuniculus
[4] = Inhibition of bovine alpha chymotrypsin using Ala-Ala-Phe-7-AMC as substrate measured for 10 mins by spectrophotometric analysis; set-up: species or system Bos taurus
In short: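 Enzyme was bovine α-chymotrypsin. Compounds were tested up to a top concentration of 25000 nM. Ki values are the mean of three separate experiments, with variation between experiments below ±10%.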

[5] = biological target: T1, Proteasome subunit beta type-8 (Mus musculus, UniProt P28063); assay: Inhibition of chymotrypsin like activity of mouse spleen 20S proteasome beta5i subunit using Suc-Leu-Leu-Val-Tyr-AMC as substrate preincubated for 15 mins followed by substrate addition measured after 2 hrs by fluorescence-based assay
T1 sequence (P28063 whole entry): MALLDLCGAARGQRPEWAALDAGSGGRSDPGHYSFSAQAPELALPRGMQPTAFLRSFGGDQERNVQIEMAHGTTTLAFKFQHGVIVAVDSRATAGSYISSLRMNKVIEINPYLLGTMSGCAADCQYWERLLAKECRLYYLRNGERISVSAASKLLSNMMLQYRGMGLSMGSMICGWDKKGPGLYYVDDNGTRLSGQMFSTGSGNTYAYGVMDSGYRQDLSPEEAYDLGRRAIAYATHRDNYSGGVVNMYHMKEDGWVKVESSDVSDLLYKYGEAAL

[6] = Inhibition of chymotrypsin like activity of rabbit 20S proteasome using Suc-Leu-Leu-Val-Tyr-AMC as substrate preincubated for 15 mins followed by substrate addition measured after 2 hrs by fluorescence-based assay; set-up: species or system Oryctolagus cuniculus
[7] = Cytotoxicity against HNDF cells harboring wild type p53 assessed as reduction in cell viability after 48 hrs by 7AAD-staining based FACS analysis; type: toxicity; settings: human; for CC50 at 48 h: HNDF cells harboring wild type p53, read-out: LD50; for Activity: hndf, 48 h
In short: (§1)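 Cells were exposed for 48 h to compound titrations from 0 to 5000 nM. Cell death was read out by 7AAD staining, and the LD50 was taken from dose-response curves. n=3.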

[8] = Cytotoxicity against human MCF10A cells harboring wild type p53 assessed as reduction in cell viability after 48 hrs by 7AAD-staining based FACS analysis; type: toxicity, MCF-10A; settings: for CC50 at 48 h: MCF10A cells harboring wild type p53, read-out: LD50; for Activity: mcf-10a, 48 h; in short: as §1
[9] = (§2) Cytotoxicity against human RD-ES cells harboring p53 mutant assessed as reduction in cell viability after 48 hrs by 7AAD-staining based FACS analysis; type: functional; settings: read-out: LD50 (the source's name); in short: as §1
[10] = Cytotoxicity against human IMR90 cells harboring wild type p53 assessed as reduction in cell viability after 48 hrs by 7AAD-staining based FACS analysis; type: toxicity, IMR-90; settings: for CC50 at 48 h: IMR90 cells harboring wild type p53, read-out: LD50; for Activity: imr-90, 48 h; in short: as §1
[11] = Cytotoxicity against human LCL cells harboring wild type p53 assessed as reduction in cell viability after 48 hrs by 7AAD-staining based FACS analysis; type: toxicity; settings: for CC50 at 48 h: LCL cells harboring wild type p53, read-out: LD50; for Activity: lcl, 48 h; in short: as §1
[12] = (§3) Cytotoxicity against human MCF7 cells harboring wild type p53 assessed as reduction in cell viability after 48 hrs by 7AAD-staining based FACS analysis; type: functional; settings: MCF7, 48 h, read-out: LD50 (the source's name); in short: as §1
[13] = (§4) Cytotoxicity against human KGN cells harboring wild type p53 assessed as reduction in cell viability after 48 hrs by 7AAD-staining based FACS analysis; type: functional; settings: read-out: LD50 (the source's name); in short: as §1
[14] = (§5) Cytotoxicity against human WE68 cells harboring wild type p53 assessed as reduction in cell viability after 48 hrs by 7AAD-staining based FACS analysis; type: functional; settings: WE68, 48 h, read-out: LD50 (the source's name); in short: as §1
[15] = (§6) Cytotoxicity against human U266 cells harboring mutant p53 assessed as reduction in cell viability after 48 hrs by 7AAD-staining based FACS analysis; type: functional; settings: U-266, 48 h, read-out: LD50 (the source's name); in short: as §1
[16] = (§7) Cytotoxicity against p53 deficient human SKOV3 cells assessed as reduction in cell viability after 48 hrs by 7AAD-staining based FACS analysis; type: functional; settings: SK-OV-3, 48 h, read-out: LD50 (the source's name); in short: as §1
[17] = tested on: MDA-MB-468; assay: Inhibition of 26S proteasome in human MDA-MB-468 cells assessed as accumulation of high molecular weight polyubiquitin-conjugated proteins at 35 nM after 4 hrs by Western blot analysis; type: cell-based
[18] = (§8) Cytotoxicity against human MDA-MB-468 cells harboring mutant p53 assessed as reduction in cell viability after 48 hrs by 7AAD-staining based FACS analysis; type: functional; settings: MDA-MB-468, 48 h, read-out: LD50 (the source's name); in short: as §1
[19] = tested on: MCF7; assay: Inhibition of 26S proteasome in human MCF7 cells assessed as accumulation of high molecular weight polyubiquitin-conjugated proteins at 35 nM after 4 hrs by Western blot analysis; type: cell-based
[20] = Terminal half life in human plasma at 20 mg/m2 iv, administered for 2 to 10 mins after dexamethasone addition by LC-MS/MS analysis; type: ADME, cell-free; settings: read-out: beta t1/2
[21] = Inhibition of chymotrypsin like activity of rabbit 20S proteasome using Suc-LLVY-AMC as substrate preincubated for 15 mins followed by substrate addition measured after 2 hrs by microplate-fluorometric analysis; set-up: species or system Oryctolagus cuniculus
[22] = (§9) Cytotoxicity against human NCI-H929 cells harboring wild type p53 assessed as reduction in cell viability after 48 hrs by 7AAD-staining based FACS analysis; type: functional; settings: NCI-H929, 48 h, read-out: LD50 (the source's name); in short: as §1
[23] = tested on: U-266; assay: Selectivity ratio of LD50 for human U266 cells to LD50 for human NCI-H929 cells; type: functional
[24] = tested on: RD-ES; assay: as §2; type: functional; in short: as §1
[25] = tested on: MCF7; assay: as §3; type: functional; in short: as §1
[26] = tested on: KGN; assay: as §4; type: functional; in short: as §1
[27] = tested on: WE68; assay: as §5; type: functional; in short: as §1
[28] = Selectivity ratio of LD50 for human SKOV3 cells to LD50 for human KGN cells; type: functional
[29] = tested on: U-266; assay: as §6; type: functional; in short: as §1
[30] = tested on: SK-OV-3; assay: as §7; type: functional; in short: as §1
[31] = tested on: MDA-MB-468; assay: as §8; type: functional; in short: as §1
[32] = tested on: NCI-H929; assay: as §9; type: functional; in short: as §1

| SMILES | pIC50 [1] | Ratio IC50 [2] | pIC50 [3] | pKi [4] | pIC50 [5] | pIC50 [6] | CC50 at 48 h [7] [nM] | CC50 at 48 h [8] [nM] | CC50 [9] [nM] | CC50 at 48 h [10] [nM] | CC50 at 48 h [11] [nM] | CC50 [12] [nM] | CC50 [13] [nM] | CC50 [14] [nM] | CC50 [15] [nM] | CC50 [16] [nM] | polyubiquitin accumulation (active/inactive) [17] | CC50 [18] [nM] | Polyubiquitin-conjugate accumulation [19] | CC50 [22] [nM] | further results |
| --- | --- | --- | --- | --- | --- | --- | --- | --- | --- | --- | --- | --- | --- | --- | --- | --- | --- | --- | --- | --- | --- |
| C=CCOc1ccc(CCC(=O)c2ccc(C(=O)N[C@@H](Cc3ccc(OCC=C)cc3)C(=O)N[C@@H](Cc3ccccc3)B3O[C@@H]4C[C@@H]5C[C@@H](C5(C)C)[C@]4(C)O3)[nH]2)cc1 | 5.48 | 32.1 | < 4.60 | 5.88 | 6.95 | 6.98 | – | – | – | – | – | – | – | – | – | – | – | – | – | – | – |
| CC(C)C[C@H](NC(=O)[C@H](CCc1ccccc1)NC(=O)CN1CCOCC1)C(=O)N[C@@H](Cc1ccccc1)C(=O)N[C@@H](CC(C)C)C(=O)[C@@]1(C)CO1 [CARFILZOMIB] | < 4.60 | – | < 4.60 | < 4.60 | – | 7.64 | 350 | 320 | 43 | 130 | 30 | 4500 | 450 | 80 | 60 | 320 | Active | 330 | Active | – | half-life [20]: 5 to 20 min |
| C#CCOc1ccc(C[C@@H](C=O)NC(=O)[C@@H](NC(=O)[C@H](CCCCN=[N+]=[N-])NC(=O)OCc2ccccc2)[C@H](C)CC)cc1 | – | – | – | – | – | – | – | – | – | – | – | – | – | – | – | – | – | – | – | – | pIC50 [21]: 7.68 |
| CC(C)C[C@H](NC(=O)[C@H](Cc1ccccc1)NC(=O)c1cnccn1)B(O)O [BORTEZOMIB] | 6.96 | – | < 4.60 | 5.74 | 7.77 | 7.46 | 480 | 1500 | 40 | 130 | 20 | 9800 | 180 | 100 | 18 | 1600 | Active | 37 | Active | 6.6 | – |
| C=CCOc1ccc(CCC(=O)c2ccc(C(=O)N[C@@H](Cc3ccc(OCC=C)cc3)C(=O)N[C@@H](CC(C)C)B3O[C@@H]4C[C@@H]5C[C@@H](C5(C)C)[C@]4(C)O3)[nH]2)cc1 | 5.38 | 200 | < 4.60 | < 4.60 | 6.32 | 7.68 | 1080 | 9000 | 65 | 150 | 90 | 3000 | 180 | 65 | 29 | 1500 | Active | 50 | Active | 9 | Selectivity ratio [23]: 2; Activity [7]: Dose-dependent effect; Activity [8]: Dose-dependent effect; Activity [24]: Dose-dependent effect; Activity [10]: Dose-dependent effect; Activity [11]: Dose-dependent effect; Activity [25]: Dose-dependent effect; Activity [26]: Dose-dependent effect; Activity [27]: Dose-dependent effect; Selectivity ratio [28]: 5; Activity [29]: Dose-dependent effect; Activity [30]: Dose-dependent effect; Activity [31]: Dose-dependent effect; Activity [32]: Dose-dependent effect |
| CC[C@H](C)[C@H](NC(=O)[C@H](CCCCN=[N+]=[N-])NC(=O)OCc1ccccc1)C(=O)N[C@@H](CC(C)C)B1O[C@@H]2C[C@@H]3C[C@@H](C3(C)C)[C@]2(C)O1 | 5.80 | 113 | < 4.60 | < 4.60 | 6.93 | 7.85 | 500 | 5000 | 35 | 200 | 30 | 1500 | 65 | 35 | 15 | 370 | Active | 30 | Active | 6.4 | Selectivity ratio [23]: 2; Activity [7]: Dose-dependent effect; Activity [8]: Dose-dependent effect; Activity [24]: Dose-dependent effect; Activity [10]: Dose-dependent effect; Activity [11]: Dose-dependent effect; Activity [25]: Dose-dependent effect; Activity [26]: Dose-dependent effect; Activity [27]: Dose-dependent effect; Selectivity ratio [28]: 5; Activity [29]: Dose-dependent effect; Activity [30]: Dose-dependent effect; Activity [31]: Dose-dependent effect; Activity [32]: Dose-dependent effect |
| CC[C@H](C)[C@H](NC(=O)[C@H](CCCCN=[N+]=[N-])NC(=O)OCc1ccccc1)C(=O)N[C@@H](Cc1ccccc1)B1O[C@@H]2C[C@@H]3C[C@@H](C3(C)C)[C@]2(C)O1 | 5.61 | 117 | < 4.60 | 5.15 | 7.86 | 7.68 | 60 | 1250 | 33 | 8 | – | 79 | 48 | 14 | 14 | 46 | – | 24 | – | 12 | Activity [7]: Dose-dependent effect; Activity [8]: Dose-dependent effect; Activity [24]: Dose-dependent effect; Activity [10]: Dose-dependent effect; Activity [11]: Dose-dependent effect; Activity [25]: Dose-dependent effect; Activity [26]: Dose-dependent effect; Activity [27]: Dose-dependent effect; Activity [29]: Dose-dependent effect; Activity [30]: Dose-dependent effect; Activity [31]: Dose-dependent effect; Activity [32]: Dose-dependent effect |
